Results on six molecules are retold here after ChEMBL document CHEMBL1153844, “Synthesis, crystal structure and anti-inflammatory properties of curcumin analogues” (2009).

For orientation: inhibition means the relative decrease from the control value, in per cent.

In assay [1] the test system is J774.A1. The assay can be described thus: Enhancement of LPS-induced TNFalpha production in mouse J774A1 cells at 10 uM preincubated for 3 hrs before LPS challenge measured after 21 hrs by ELISA. The format is functional, cell-based. The method, boiled down:
(§1)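 J774A.1 mouse macrophage-like cells were plated overnight in DMEM with 10% FBS and penicillin/streptomycin at 1.2 × 10⁶/plate, 37 °C, 5% CO₂. They were pretreated 3 h with compound or vehicle, then given LPS for 21 h. TNF-α or IL-6 in the medium was measured by ELISA and normalized to total protein of the lysed cell pellet. Values are percent of LPS control, from three independent experiments (mean ± S.E.).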
(In general: ELISA stands for enzyme-linked immunosorbent assay.)

The test system of assay [2] is J774.A1. The assay can be described thus: Enhancement of LPS-induced IL6 production in mouse J774A1 cells at 10 uM preincubated for 3 hrs before LPS challenge measured after 21 hrs by ELISA. The format is functional, cell-based. In short, it runs like this: as §1
Assay [3] has as its system J774.A1. Kind of assay: Antiinflammatory activity in mouse J774A1 cells assessed as inhibition of LPS-induced TNFalpha production at 10 uM preincubated for 3 hrs before LPS challenge measured after 21 hrs by ELISA. The assay is classed as functional, cell-based. The method, boiled down: as §1
The subject of assay [4] is J774.A1. The assay can be described thus: Antiinflammatory activity in mouse J774A1 cells assessed as inhibition of LPS-induced IL6 production at 10 uM preincubated for 3 hrs before LPS challenge measured after 21 hrs by ELISA. The assay is classed as functional, cell-based. In short, it runs like this:
as §1

Assay [5] relates to J774.A1. The assay can be described thus: Antiinflammatory activity in mouse J774A1 cells assessed as inhibition of LPS-induced TNFalpha production at 10 uM preincubated for 3 hrs before LPS challenge measured after 21 hrs by ELISA relative to control. The assay is classed as functional. In short, it runs like this:
as §1

Assay [6] concerns J774.A1. Kind of assay: Antiinflammatory activity in mouse J774A1 cells assessed as inhibition of LPS-induced IL6 production at 10 uM preincubated for 3 hrs before LPS challenge measured after 21 hrs by ELISA relative to control. The format is functional. In short, it runs like this: as §1

The source made the active and inactive calls. The calls are words filed in the database; no cut-off is given here.

`O=C(/C=C/c1ccc(O)cc1)/C=C/c1ccc(O)cc1`: the outcome in the assay with J774.A1 [1] and in the assay with J774.A1 [2] was Active.
On to `COc1cc(/C=C2\CCC/C(=C\c3ccc(O)c(OC)c3)C2=O)ccc1O`, for which the result in the assay with J774.A1 [3] and in the assay on J774.A1 [4] was Active.
As to `O=C1/C(=C/c2ccc(F)cc2)CCC/C1=C\c1ccc(F)cc1`, the figures for the inhibition at 10 µM in the assay on J774.A1 [5] and in the assay on J774.A1 [6] were 65.3% and 54.8%, respectively.
`COc1cc(/C=C/C(=O)/C=C/c2ccc(O)c(OC)c2)ccc1O`: the result in the assay on J774.A1 [3] and in the assay with J774.A1 [4] was Active.
For `O=C1/C(=C/c2ccc(O)cc2)CCC/C1=C\c1ccc(O)cc1`, the outcome in the assay on J774.A1 [3] and in the assay on J774.A1 [4] was Active.
Regarding `COc1cc(/C=C2\CC/C(=C\c3ccc(O)c(OC)c3)C2=O)ccc1O`, the result with J774.A1 [3] and with J774.A1 [4] was Active.
